Experiments:
Rattus norvegicus = organism: Rattus norvegicus; assay: Inhibition of [Ca2+] induced contraction of K+ depolarized rat aorta by 50%; type: functional
Outline: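 Spirally cut thoracic aorta strips from male Wistar rats were held in modified Krebs solution at 37 °C, gassed with 95% O2/5% CO2. Ca2+-induced contraction was measured after K+ depolarization. The value is the molar concentration blocking contraction by 50%, given as mean ± SE of 3–6 determinations.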

[1] = Inhibitory concentration of [3H]- nitrendipine binding against guinea pig cerebral cortex membrane; type: functional, tissue-based, Cavia porcellus
Outline: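 Guinea pig cerebral cortex membranes (washed pellets, stored in liquid nitrogen), 200 μg protein, incubated under sodium light for 90 min at 25 °C in 50 mmol Tris-HCl pH 7.4 with 0.5 nmol [3H]nitrendipine and various compound concentrations (DMSO). Filtration and scintillation counting; 1 μM nifedipine defined specific binding.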

Cavia porcellus [2] = organism: Cavia porcellus; assay: Inhibition of [3H]nitrendipine binding to L-type calcium channel of guinea pig cerebral cortex membrane at 10e-5 M; type: functional, tissue-based
Cavia porcellus [3] = organism: Cavia porcellus; assay: Stimulatory concentration of [3H]nitrendipine binding to L-type calcium channel of guinea pig cerebral cortex membrane at 10e-6 M; type: functional, tissue-based
Cavia porcellus [4] = organism: Cavia porcellus; assay: Molar concentration needed to […] by 50% of maximal stimulation; type: functional

IC50 (Rattus norvegicus) [nM]	IC50 [1] [nM]	inhibition (Cavia porcellus [2]) [%]	Stimulation (Cavia porcellus [3]) [%]	IC50 (Cavia porcellus [4]) [nM]	SMILES
168					CC(C)c1nn2ccccc2c1S(=O)(=O)c1ccc(OCCCNC(C)(C)C)cc1
99.3	116				CC(C)c1c(S(=O)(=O)c2ccc(OCCCNC(C)(C)C)cc2)c2ccccc2n1C
	38				COc1ccc(CCN(C)CCCC(C#N)(c2ccc(OC)c(OC)c2)C(C)C)cc1OC (stereo unspecified)
227	7.9				CCCCc1oc2ccccc2c1S(=O)(=O)c1ccc(OCCCN(C)CCc2ccc(OC)c(OC)c2)cc1
84.2	13.1				COc1ccc(CCN(C)CCCOc2ccc(S(=O)(=O)c3cc4ccccc4nc3C(C)C)cc2)cc1OC
5060		6			CCCCN(CCCC)CCCOc1ccc(S(=O)(=O)c2c[nH]nc2C(C)C)cc1
19.1	10.9				COc1ccc(CCN(C)CCCOc2ccc(S(=O)(=O)c3c(C(C)C)[nH]c4ccccc34)cc2)cc1OC
31.1					CCCCN(CCCC)CCCOc1ccc(S(=O)(=O)c2c(C(C)C)nn3ccccc23)cc1
14.3	1.9				COc1ccc(CN(C)CCCOc2ccc(S(=O)(=O)c3c(C(C)C)oc4ccccc34)cc2)cc1OC
119	186				CCCCN(CCCC)CCCOc1ccc(S(=O)(=O)c2ccoc2C(C)C)cc1
24.1	11				CCCCN(CCCC)CCCOc1ccc(S(=O)(=O)c2c(C(C)C)n(C)c3ccccc23)cc1
37.5	2.2				COc1ccc(CCN(C)CCCOc2ccc(S(=O)(=O)c3[nH]c4ccccc4c3C(C)C)cc2)cc1OC
4.3	1.1				COc1ccc(CCN(C)CCCOc2ccc(S(=O)(=O)c3c(C(C)C)n(C)c4ccccc34)cc2)cc1OC
32.9	12				CC(C)c1cc2ccccn2c1S(=O)(=O)c1ccc(OCCCNC(C)(C)C)cc1
1720			38		COc1ccc(CCN(C)CCCOc2ccc(S(=O)(=O)c3c[nH]nc3C(C)C)cc2)cc1OC
18.8	2.6				COc1ccc(CCN(C)CCCOc2ccc(S(=O)(=O)c3c(C(C)C)nn4ccccc34)cc2)cc1OC
17.1	1.6				COc1ccc(CCNCCCOc2ccc(S(=O)(=O)c3c(C(C)C)oc4ccccc34)cc2)cc1OC

IC50 (Rattus norvegicus) [nM]	IC50 [1] [nM]	inhibition (Cavia porcellus [2]) [%]	Stimulation (Cavia porcellus [3]) [%]	IC50 (Cavia porcellus [4]) [nM]	SMILES
	0.61				COc1ccc(CCN(C)CCCOc2ccc(S(=O)(=O)c3c(C(C)C)cn4ccccc34)cc2)cc1OC [FANTOFARONE]
1.9	0.28				COc1cc(CCN(C)CCCOc2ccc(S(=O)(=O)c3c(C(C)C)c4ccccc4n3C)cc2)cc(OC)c1OC
198	94				CCCCN(CCCC)CCCOc1ccc(S(=O)(=O)c2cc3ccccc3nc2C(C)C)cc1
370	181				CC(C)c1nc2ccccc2cc1S(=O)(=O)c1ccc(OCCCNC(C)(C)C)cc1
50.8	5.2				CCCc1oc2ccccc2c1S(=O)(=O)c1ccc(OCCCN(C)CCc2ccc(OC)c(OC)c2)cc1
5.9	0.22				COc1ccc(CCN(C)CCCOc2ccc(S(=O)(=O)c3c(C(C)C)cc4ccccn34)cc2)cc1OC
				59	COc1ccc([C@@H]2Sc3ccccc3N(CCN(C)C)C(=O)[C@@H]2OC(C)=O)cc1 [DILTIAZEM]
3.7	1				COc1ccc(CN(C)CCCOc2ccc(S(=O)(=O)c3c(C(C)C)n(C)c4ccccc34)cc2)cc1OC
20.2	0.65				COc1ccc(CCN(C)CCCOc2ccc(S(=O)(=O)c3c(C(C)C)oc4ccccc34)cc2)cc1OC
13.3	0.99				CCCCN(CCCC)CCCOc1ccc(S(=O)(=O)c2c(C(C)C)cc3ccccn23)cc1
5.8	0.59				COc1cc(CCN(C)CCCOc2ccc(S(=O)(=O)c3c(C(C)C)oc4ccccc34)cc2)cc(OC)c1OC
16.4	0.093				COc1cc(CCN(C)CCCOc2ccc(S(=O)(=O)c3c(C(C)C)c4ccccc4n3C)cc2)cc(OC)c1
84.2					COc1ccc(CCN(C)CCCOc2ccc(S(=O)(=O)c3ccoc3C(C)C)cc2)cc1OC
3.7	0.072				COc1ccc(CCN(C)CCCOc2ccc(S(=O)(=O)c3c(C(C)C)c4ccccc4n3C)cc2)cc1OC
55.1	110				CCCCN(CCCC)CCCOc1ccc(S(=O)(=O)c2c(C(C)C)[nH]c3ccccc23)cc1
235	244				CC(C)c1occc1S(=O)(=O)c1ccc(OCCCNC(C)(C)C)cc1

SMILES	IC50 (Rattus norvegicus) [nM]	IC50 [1] [nM]	inhibition (Cavia porcellus [2]) [%]	Stimulation (Cavia porcellus [3]) [%]	IC50 (Cavia porcellus [4]) [nM]
COC(=O)C1=C(C)NC(C)=C(C(=O)OC)C1c1ccccc1[N+](=O)[O-] [NIFEDIPINE]		2.5			

Source: ChEMBL document CHEMBL1126689, “Novel heterocyclic analogues of the new potent class of calcium entry blockers: 1-[[4-(aminoalkoxy)phenyl]sulfonyl]indolizines” (J Med Chem, 1993)
